Measurements of several laboratories.
Protocols differ between the studies behind these lines.
Target: Proto-oncogene tyrosine-protein kinase ROS (ROS1, Homo sapiens, UniProt P08922)

| Structure (SMILES) | observed | technique | concentration | remaining binding [%] |
| --- | --- | --- | --- | --- |
| O=C(c1ccc(Nc2nccc(-c3cc4ccccc4s3)n2)cc1)N1CCC(N2CCCC2)CC1 | binding | competition with immobilised ligand | 1 µM | 65 |
| CN(C)CC#Cc1ccc(OCCCc2sc(N3CCc4cccc(C(=O)Nc5nc6ccccc6s5)c4C3)nc2C(=O)O)c(F)c1 | cell-free assay | competition with immobilised ligand | 1 µM | 93 |
| CN(c1nccc(-c2cnn3ncccc23)n1)C1CC1 | binding | – | 1 µM | 100 |
| Nc1ncc2c(n1)-c1c([nH]c3ccc(C#CC4CC4)cc13)CCCC2 | binding | competition with immobilised ligand | 1 µM | 99 |
| O=S(=O)(NC1CCC(c2cc(F)ccc2F)(S(=O)(=O)c2ccc(Cl)cc2)CC1)C(F)(F)F (stereo not shown) | cell-free assay | competition with immobilised ligand | 1 µM | 100 |
| c1cncc(-c2cccc(Nc3nccc(NC4CCCCC4)n3)c2)c1 | binding | competition with immobilised ligand | 10 µM | 20 |
| CO[C@@H](C)c1c(Nc2ccc([C@H](N(C)C(=O)C3CCS(=O)(=O)CC3)C(F)(F)F)cc2)cnc2cc(Cl)nn12 | cell-free assay | competition with immobilised ligand | 1 µM | 77 |
| CNC(=O)[C@@H]1CC[C@@H](n2c(-c3ccc4cnccc4c3)nc3ccc(C(=O)NCc4cccc(C(N)=O)c4)cc32)C1 | binding | competition with immobilised ligand | 1 µM | 100 |
| Cc1cnn2ncc(-c3ccnc(N(C)C)n3)c2c1 | binding | – | 1 µM | 100 |
| CCN1CCN(Cc2ccc(C(=O)Nc3ccc(C)c(Oc4ccc5c(c4)CC(=O)N5)c3)cc2C(F)(F)F)CC1 | binding | competition with immobilised ligand | 1 µM | 100 |
| O=C(NCCCC1CCCCC1)c1ccc(CNC(=O)c2cnn(-c3ccccc3)c2C(F)(F)F)cc1 | cell-free assay | competition with immobilised ligand | 0.1 µM | 100 |
| CN(C)c1ncc(F)c(-c2cnn3ncccc23)n1 | binding | – | 1 µM | 87 |
| CNCc1ccccc1-c1csc([C@@H](C)Nc2nc(C)nc3cc(OC)c(OC)cc23)c1 | cell-free assay | competition with immobilised ligand | 1 µM | 84 |
| C[C@@H]1CCN(c2nccc(-c3cnn4ncccc34)n2)C1 | binding | – | 1 µM | 99 |
| O=C(c1ccc(Nc2ncc(Cl)c(-c3ccc(Cl)s3)n2)cc1)N1CCC(N2CCCC2)CC1 | binding | competition with immobilised ligand | 1 µM | 37 |
| COc1ncc2cc3ccccc3nc2c1C#N | cell-free assay | competition with immobilised ligand | 5 µM | 91 |
| Cc1cnc(Nc2ccc(C(=O)N3CCC(N4CCCC4)CC3)cc2)nc1-c1cc2ccccc2s1 | binding | competition with immobilised ligand | 1 µM | 31 |
| COc1ccc2c(O[C@@H]3C[C@H]4C(=O)N[C@]5(C(=O)O)CC5/C=C\CCCCC[C@H](NC(=O)OC5CCCC5)C(=O)N4C3)cc(-c3csc(NC(=O)C(C)C)n3)nc2c1C (stereo partly shown) | cell-free assay | competition with immobilised ligand | 1 µM | 100 |
| N[C@@H]1CCN(c2nccc(-c3cnn4ncccc34)n2)C1 | binding | – | 1 µM | 72 |
| CC(=O)C1=C(C)N(c2cccc(C(F)(F)F)c2)C(=O)N[C@@H]1c1ccc(C#N)nc1 | cell-free assay | competition with immobilised ligand | 1 µM | 100 |
| c1cnn2ncc(-c3ccnc(N4CCC45COC5)n3)c2c1 | binding | – | 1 µM | 100 |
| O=C(NCC1CCOCC1)c1n[nH]cc1NC(=O)c1c(F)cccc1F | binding | competition with immobilised ligand | 1 µM | 100 |
